Results on twelve compounds are retold here after article PMC12675685 (Parasitology Research, 2025).

Entries after “also recorded” stand apart in the source; their conditions may differ. Structures can show the parent of a compound that is named as a salt. Where two headings read alike, the source gives them in different places.

One data set has as its system Babesia sp. Xinjiang. Description: Anti-proliferation assay in Babesia sp. Xinjiang. It is filed as cell-based. The conditions noted are these: for inhibitory effect on BxjG5 proliferation: concentrations increased to 200 μM, data not shown; for inhibition of BxjG5 growth in vitro, in words: 48, 72 and 96 h. Put shortly:
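Monoclonal BxjG5 line grown in RPMI 1640 with 20% FBS and 5% fresh sheep RBCs, 37 °C, humidified 5% CO2. Cultures seeded at 1% parasitemia with serial dilutions in medium (200 μΜ to 0.005 μΜ), run 48, 72 or 96 h, with drug-containing medium renewed every 48 h. DMSO controls (≤0.4%). Parasitemia counted on Giemsa smears (2,000–4,000 RBCs), inhibition taken relative to control, and curves fitted. Three experiments, triplicate wells.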

For the next data set, the system named is Babesia microti. Description: In vivo anti-Babesia activity in B. microti-infected BALB/c mice. The conditions noted are these: for effect on B. microti parasite burden in vivo, in words: furamidine 2 mg/kg bw, BIX-01294 10 mg/kg bw, DA 30 mg/kg bw i.p.
The next data set has as its system Babesia duncani. Description: In vivo anti-Babesia activity in B. duncani-infected hamsters. Also on record: species or system LVG Golden Syrian Hamsters. The conditions noted are these: for effect on B. duncani growth in vivo, in words / day post-treatment on which mortality reached 100% / mean parasitemia (parasite burden): furamidine 2 mg/kg bw; for effect on B. duncani growth in vivo, in words: BIX-01294 7.35 mg/kg bw i.p.; for day post-treatment on which mortality reached 100% / mean parasitemia (parasite burden): i.p. daily for five days, BIX-01294 7.35 mg/kg bw. Put shortly: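 Twenty 12-week-old hamsters were infected i.p. with 2,500 B. duncani-infected RBCs and split randomly into four equal groups. Dosing began once parasites appeared on Giemsa smears (parasitemia ≈ 1%): 200 μl i.p. daily for five days of vehicle (DMSO/PBS 1:1), test compounds or diminazene aceturate 20 mg/kg bw. Parasitemia was followed on smears and survival recorded. Groups were compared by one-way ANOVA with Tukey–Kramer.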

For the next data set, the system named is Babesia divergens. The conditions noted are these: cited from earlier work; for IC50: read-out: IC50 on B. divergens, ref Nehrbass-Stuedli et al. [2011].
For the next data set, the system named is Plasmodium falciparum. The conditions noted are these: read-out: IC50 against Plasmodium falciparum; ref Malmquist et al. [2012]; cited from earlier work.
A further data set relates to MDOK cells. Description: Cytotoxicity on host cells. In kind it is cell-based, sheep. The conditions noted are these: for IC50: read-out: IC50 in MDOK cells, CCK-8; for toxicity to MDOK cells, relative level: compared among the tested compounds.
Data set [1] is described as follows: In vivo safety evaluation of furamidine in healthy BALB/c mice. The conditions noted are these: 2 mg/kg bw i.p. daily for 5 consecutive days. The procedure, abridged: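 Healthy female BALB/c mice, 6–8 weeks old (n = 5/group), received vehicle (DMSO/PBS) or test compound i.p. daily for 5 days. Clinical signs were checked twice daily and weight each morning before dosing. Blood was taken retro-orbitally under isoflurane 24 h after the last dose: EDTA-K2 blood for haematology, serum for biochemistry. Livers were fixed in 4% paraformaldehyde and stained with H&E.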

In a further data set the test system is B. microti. The conditions noted are these: ref Nehrbass-Stuedli et al. [2011], cited from earlier work.
[2] abbreviates: Babesia, 48 h, read-out: IC50 in Babesia sp. Xinjiang.
The mark [3] stands for this setting: Babesia, 72 h, read-out: IC50 in Babesia sp. Xinjiang.
Where [4] appears, read: Babesia, 96 h, read-out: IC50 in Babesia sp. Xinjiang.
[5] abbreviates: Babesia, 96 h, read-out: IC50 on BxjG5 growth.

Consider `CCCc1cc(C)[nH]c(=O)c1CNC(=O)c1cc(-c2ccnc(N3CCN(C)CC3)c2)cc2c1cnn2C(C)C` [GSK343], for which the IC50 with Babesia sp. Xinjiang (setting [2]) stood at 7.25 ± 0.75 µM; in the data set with Babesia sp. Xinjiang (setting [3]), 6.88 ± 0.51 µM; in the data set on Babesia sp. Xinjiang (setting [4]) it was 7.04 ± 0.56 µM.
In the case of `COc1cc2nc(N3CCCN(C)CC3)nc(NC3CCN(Cc4ccccc4)CC3)c2cc1OC` [BIX-01294], the “effect on B. microti parasite burden in vivo, in words” value with Babesia microti is given as “did not appear to inhibit Babesia growth in vivo”. The IC50 in the data set with Babesia sp. Xinjiang (setting [2]) is 0.47 ± 0.1 µM; with Babesia sp. Xinjiang (setting [3]), 0.35 µM; in the data set on Babesia sp. Xinjiang (setting [4]) it was 0.29 µM; with Babesia sp. Xinjiang (setting [5]), 0.29 to 0.47 µM; in the data set on Plasmodium falciparum it was 0.075 ± 0.036 µM. For the same compound, the “effect on B. duncani growth in vivo, in words” value in the data set with Babesia duncani is recorded as “did not appear to inhibit Babesia growth in vivo”. Further, the “day post-treatment on which mortality reached 100%” value with Babesia duncani is 2 days. Besides, in the data set on Babesia duncani, the “mean parasitemia (parasite burden)” value is “approximately 20%”. In addition, in the data set with Babesia divergens (ref Vanheer and Kafsack [2021]), the “inhibitory activity against B. divergens in vitro, in words” value is “moderate inhibitory activity”.
With `CCOCC1(COCC)CCC(c2[nH]ncc2CN(C)CCNC)CC1.Cl.Cl.Cl` [GSK3368715], the “inhibitory effect on BxjG5 proliferation” value with Babesia sp. Xinjiang is “did not observe any obvious inhibitory effect”. Besides, the IC50 with Babesia sp. Xinjiang (read-out: IC50 in Babesia sp. Xinjiang, 48 h incubation, BxjG5) is > 200 µM; in the data set on Babesia sp. Xinjiang (read-out: IC50 in Babesia sp. Xinjiang, 72 h incubation, BxjG5) it was > 200 µM; with Babesia sp. Xinjiang (read-out: IC50 in Babesia sp. Xinjiang, 96 h incubation, BxjG5) it was > 200 µM; with MDOK cells (24 h), > 100 µM; with MDOK cells (48 h), > 100 µM; in the data set on MDOK cells (72 h), > 100 µM.
Regarding `CCCc1cc(C)[nH]c(=O)c1CNC(=O)c1cc(-c2ccc(N3CCN(C(C)C)CC3)nc2)cc2c1cnn2C(C)C` [UNC-1999], the figures for the IC50 in the data set on Babesia sp. Xinjiang (setting [2]), in the data set on Babesia sp. Xinjiang (setting [3]) and with Babesia sp. Xinjiang (setting [4]) were 5.15 ± 1.31 µM, 3.88 ± 1 µM and 4.7 ± 1.03 µM, respectively. Further, in the data set with MDOK cells (concentrations exceeded 10 μM), the “inhibition rate on MDOK cells” value is on record as “greater than 70%”.
Turning to `CCN(CC)Cc1cc(Nc2ccnc3cc(Cl)ccc23)ccc1O` [Amodiaquine], the 50% inhibitory concentration (IC50) was 33.2 ± 2.19 µM with Babesia sp. Xinjiang (setting [2]), 23.9 ± 1.47 µM in the data set with Babesia sp. Xinjiang (setting [3]), 26.6 ± 1.49 µM with Babesia sp. Xinjiang (setting [4]) and ~26 µM with Babesia sp. Xinjiang (setting [5]). Further, in the data set on MDOK cells, the “toxicity to MDOK cells, relative level” value was “intermediate levels”.
For `O=C([C@@H](Cc1cccc(C(F)(F)F)c1)NS(=O)(=O)c1cc(F)c2c(c1)CCNC2)N1CCCC1` [PFI-2 hydrochloride], the values for the IC50 in the data set with Babesia sp. Xinjiang (setting [2]), with Babesia sp. Xinjiang (setting [3]) and with Babesia sp. Xinjiang (setting [4]) were 16.5 ± 0.86 µM, 10.7 ± 0.82 µM and 17.5 ± 1.09 µM, respectively.
Turning to `Nc1ncnc2c1ncn2[C@@H]1O[C@H](C[C@@H](N)CC[C@H](N)C(=O)O)[C@@H](O)[C@H]1O` [Sinefungin], the IC50 came to 2.14 ± 0.07 µM in the data set with Babesia sp. Xinjiang (setting [2]), 2.25 ± 0.34 µM in the data set with Babesia sp. Xinjiang (setting [3]) and 2.89 ± 1.1 µM in the data set with Babesia sp. Xinjiang (setting [4]). Besides, the “inhibition rate on MDOK cells” value in the data set on MDOK cells (concentrations increased to 100 μM) is on record as < 30%.
For the compound `CN1C(=O)[C@@]23C[C@]4([C@]56C[C@@]78SS[C@@](CO)(C(=O)N7[C@H]5Nc5ccccc56)N(C)C8=O)c5ccccc5N[C@@H]4N2C(=O)[C@]1(CO)SS3` [Chaetocin], the IC50 with Babesia sp. Xinjiang (setting [2]), in the data set on Babesia sp. Xinjiang (setting [3]) and in the data set with Babesia sp. Xinjiang (setting [4]) was > 200 µM in each case. For the same compound, the “inhibitory effect on BxjG5 proliferation” value with Babesia sp. Xinjiang was “did not observe any obvious inhibitory effect”. Besides, in the data set with MDOK cells (concentrations exceeded 10 μM), the “inhibition rate on MDOK cells” value was “greater than 70%”.
Consider `N=C(N)c1ccc(-c2ccc(-c3ccc(C(=N)N)cc3)o2)cc1` [Furamidine], for which the “complete suppression of parasitemia up to day” value with Babesia microti (furamidine 2 mg/kg) worked out at 50 dpi. The “day posttreatment on which parasitemia peaked” value with Babesia microti (furamidine 2 mg/kg bw i.p.) came out at 3 days. In the data set with Babesia sp. Xinjiang, the “inhibition of BxjG5 growth in vitro, in words” value is listed as “effectively inhibit BxjG5 growth in vitro at nanomolar concentrations”. For the same compound, the IC50 with Babesia sp. Xinjiang (setting [2]) is 0.03 µM; with Babesia sp. Xinjiang (Babesia, read-out: IC50 on BxjG5) it was 0.02 µM; with Babesia divergens (strain 1903) it was 0.0368 µM; in the data set with Babesia divergens (strain 4201), 0.0358 µM; in the data set with MDOK cells (24 h), 98.81 ± 0.6 µM; with MDOK cells (48 h), 45.36 ± 0.43 µM. The IC50 in the data set on MDOK cells (72 h) was determined as 43.01 ± 0.24 µM. In the data set with Babesia duncani, the “effect on B. duncani growth in vivo, in words” value was “effectively inhibited the growth; also recorded: did not completely eliminate parasites”. The “day post-treatment on which mortality reached 100%” value in the data set on Babesia duncani was 6 days. Besides, the “mean parasitemia (parasite burden)” value in the data set on Babesia duncani is “less than 10%”. For the same compound, the “body weight gain versus vehicle control” value in data set [1] is listed as “no significant difference”. The “hematological and biochemical analyses versus vehicle control” value in data set [1] was “no significant differences”. The “liver histopathology (H&E)” value in data set [1] is reported as “appeared normal”. For the same compound, the “complete suppression of parasites through” value in the data set on B. microti (3.125 mg/kg) is reported as 13 days. Also, the “anti-parasite activity in B. microti-infected NMRI mouse model, in words” value with B. microti (25 mg/kg) is “totally cure”. Also, the “toxicity to MDOK cells, relative level” value in the data set on MDOK cells is recorded as “intermediate levels”.
For `Cc1cn(CCN2CCN(c3ccccc3-c3cc(C#N)cc(C(=O)NCCCN4CCCC4)c3)CC2)c2ccccc12` [LLY-507], the IC50 with Babesia sp. Xinjiang (setting [2]) stood at 4.02 ± 0.74 µM; with Babesia sp. Xinjiang (setting [3]), 3.25 ± 0.46 µM; in the data set on Babesia sp. Xinjiang (setting [4]), 2.58 ± 0.63 µM. Further, the “inhibition rate on MDOK cells” value in the data set on MDOK cells (concentrations exceeded 10 μM) is listed as “greater than 70%”.
In the case of `O=C(Nc1cccc(C2=NCCN2)c1)Nc1cccc(C2=NCCN2)c1` [Imidocarb dipropionate], in the data set with Babesia sp. Xinjiang, the “inhibition of BxjG5 growth in vitro, in words” value was “effectively inhibit BxjG5 growth in vitro at nanomolar concentrations”. In addition, the results for the half-maximal inhibitory concentration (IC50) in the data set with Babesia sp. Xinjiang (setting [3]) and in the data set on Babesia sp. Xinjiang (setting [4]) were 0.03 µM and 0.02 µM, respectively. The “toxicity to MDOK cells, relative level” value in the data set with MDOK cells is on record as “intermediate levels”.
With `CC(=O)NCC(=O)O.CC(=O)NCC(=O)O.N=C(N)c1ccc(N=NNc2ccc(C(=N)N)cc2)cc1` [DA, Diminazene Aceturate], the “effect on B. microti parasite burden in vivo, in words” value with Babesia microti was “effectively decreased the parasite burden”. Moreover, in the data set on Babesia duncani (DA 20 mg/kg bw i.p. daily for five days), the “deaths until day 43 posttreatment” value is 0/4.

What is called IC50 is the point on the concentration scale where inhibition reaches its midpoint.
